Assay outcomes from PubChem.
NALP1 yeast inh – NALP1 inhibition. S. cerevisiae NALP1/ASC/caspase-1 growth, X-gal OD620, 72 h. inhibition, % at 10 µM. actives 0.61% (n = 280,000). AID 2071; in the data active = inhibition mostly above about 24%, no sharp cut-off; inactive = mostly below about 32%
PolyA inh – blocks polyadenylation in yeast reporter cells | S. cerevisiae SKY197-pL101 polyadenylation reporter, beta-gal luminescence; efflux-impaired pdr1/pdr3 knockout yeast; score 100 = 6 SD above DMSO | activity score, % at 12 µM | actives 0.02% (n = 300,000);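 active = lowest replicate activity score at least 50, where 100 means six control SD above control mean; inconclusive = lowest score under 50 but half or more replicates reach 50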;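 also: yeast exposed to compound for 9 h at 30 °C; higher score means more reporter readthrough which indicates perturbed polyadenylation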
Calb FLC – C. albicans growth modulation with fluconazole; C. albicans CaCi-2 + fluconazole, Alamar Blue growth, 48 h; growth inhibition, % (no concentration beside the values); actives 0.57% (n = 300,000);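 active = growth inhibition above about 58% in most replicates, limit read from the data, passing the limit was not always enough; inconclusive = exactly half the replicates above a set limit; inactive = most replicates below a set limit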;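 also: all wells also contain fluconazole at 8 µg/ml as a sub-toxic cotreatment; 0% = median of DMSO wells and 100% = median of geldanamycin control wells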
L major viab – inhibitors of Leishmania major promastigote growth; Leishmania major promastigotes, resazurin fluorescence viability; inhibition, % at 10 µM; actives 9% (n = 200,000); AID 1063; in the data active = inhibition above about 50%;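 also: promastigotes grown with compound for 44 hours at 28 °C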
T cruzi repl – T. cruzi replication inhibition | T. cruzi beta-gal in NIH3T3, luminescence, 90 h | inhibition, % (concentration not given with the values) | actives 1.4% (n = 300,000);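 active = mean inhibition across valid replicates above about 55%, limit read from the data; inconclusive = mean below that limit but half or more replicates reach it; inactive = mean below it, under half of replicates reach it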;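 also: signal also drops with host cell toxicity which is not excluded here; 0% = plate median of DMSO wells and 100% = zero luminescence signal; higher percent means less beta-gal luminescence so fewer parasites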
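Incubation – ≥90 h infection period, 3 h prior cell attachment · System – NIH/3T3 fibroblasts plus reporter T. cruzi · Doses – compound pinned at 50 nL/well, DMSO · Read-out basis – percent inhibition of parasite-derived β-gal signal · Signal – luminescent β-galactosidase signal after 60 min lysis · Also added – 5000 T. cruzi trypomastigotes/well · Medium – Low-serum DMEM with 2% FBS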
NALP3 yeast inh – blocks the NALP3 inflammasome reconstituted in yeast. inhibition, % at 10 µM. Yeast reconstituted NLRP3/ASC/caspase-1, beta-gal luminescence, 24 h. actives 0.39% (n = 330,000);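 active = inhibition of 50% or more; inactive = inhibition below 50%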;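 also: plate controls were induced DMSO wells for no effect and uninduced yeast grown without galactose for full effect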
An asterisk follows results filed as active; ? = inconclusive; / = no result given. The full list was thinned out, with hits kept by preference.

SMILES | NALP1 yeast inh | PolyA inh | Calb FLC | L major viab | T cruzi repl | NALP3 yeast inh
C=CCn1c(C)cc(C(=O)CSc2nc3ccccc3[nH]2)c1C | 3 | 4 | 8 | 70* | -25 | 1
OCC1(CCCc2ccccc2)CCN(Cc2ccc(F)cc2)CC1 | 14 | -24 | -22 | 91* | 29 | 17
Cc1nc(C(=O)NC2CCCCC2)sc1C1(C)CC(c2cccc([N+](=O)[O-])c2)=NO1 (configuration not stated) | / | -20 | -18 | / | 48 | 25
Nc1cc(-c2ccc(Cl)cc2)nn1-c1ccccc1 | 13 | -9 | 5 | 13 | 0 | 27
CCN(CC)S(=O)(=O)c1ccc(N2CCN(S(=O)(=O)c3ccc4c(c3)OCCO4)CC2)nc1 | 13 | 3 | 0 | 79* | 25 | 0
CCCOc1ccc(C(O)C(CN2CCOCC2)c2ccccc2)cc1 (configuration not stated) | 5 | -9 | -8 | 89* | 1 | 24
c1ccc(COc2cccc(CN3CCN(c4ccccn4)CC3)c2)cc1 | 16 | -14 | -15 | 79* | 14 | 25
Cc1nn(Cc2c(F)c(F)c(F)c(F)c2F)c(C)c1NC(=O)c1ccc(COc2ccc(Cl)cc2Cl)o1 | 39 | -4 | -10 | 27 | 67* | 2
FC(F)(F)Oc1ccc(Nc2nc(N3CCOCC3)nc(N3CCOCC3)n2)cc1 | 11 | -10 | 7 | / | 20 | 31
CCOC(=O)N1CCN(C(=O)CSCc2ccc(Cl)cc2)CC1 | 2 | -2 | ? | -4 | / | 31
CCCCS(=O)(=O)N1CCCC(C(=O)Nc2ccc3c(c2)CCC3)C1 (configuration not stated) | 27* | 21 | -9 | / | -3 | 19
CCCCn1c(N)c(N(CCOC)C(=O)C(C)N2C(=O)c3ccccc3C2=O)c(=O)[nH]c1=O (configuration not stated) | / | 21 | 4 | / | 8 | 9
COc1cc(/C=N/N(c2ccccc2)c2ccccc2)ccc1O | -20 | -12 | 10 | / | 14 | 15
COC(=O)C1=CN(Cc2ccc(OC)cc2)C=C(C(=O)OC)C1c1cc(OC)c(OC)c(OC)c1 | 11 | -13 | 4 | / | 37 | 19
Oc1c(N=NC(=S)Nc2ccccc2F)c2ccccc2n1Cc1ccc(Cl)cc1 | 0 | 11 | 7 | 96* | 61* | 6
C=CCNC(=S)/N=c1/ccccn1CCC | 20 | -14 | -3 | / | -21 | 17
CCOc1cc(C(=S)N2CCN(C)CC2)ccc1OCC(=O)N1CCCC1 | 6 | -1 | 0 | / | -4 | 16
COC(=O)CCCn1c(C)cc(C(=O)CCl)c1C | -36 | 1 | -1 | 100* | -23 | -77
O=C(N/N=C/c1cc2c(cc1Br)OCO2)c1c[nH]c2ccccc12 | -13 | -1 | -7 | 80* | 62* | -12
O=C(CC(c1ccccc1)c1cc(Cl)ccc1O)NCCCN1CCOCC1 (configuration not stated) | 20 | -19 | -4 | / | -21 | 15
Cc1ccc(C)c(N=Nc2ccc(O)c3ncccc23)c1 | 2 | -20 | 108* | 100* | 31 | 17
Cc1nn(C)c(C(=O)Nc2ccn(Cc3c(F)c(F)cc(F)c3F)n2)c1[N+](=O)[O-] | 41 | 3 | 1 | 4 | -1 | 8
CCCn1c(/N=C/c2cc(OC)ccc2O)nc2ccccc21 | -5 | -16 | 44 | 0 | -12 | 0
COc1ccccc1N1CCN(S(=O)(=O)c2ccc3nc(-c4ccccc4)[nH]c3c2)CC1 | 25 | ? | -17 | 57* | 17 | 20
CCc1ccc2[nH]c(=O)c(C3C(C#N)=C(N)Oc4c3ccc3cccnc43)cc2c1 (configuration not stated) | -22 | -46 | 110* | 10 | 59* | 20
SMILES | NALP1 yeast inh | PolyA inh | Calb FLC | L major viab | T cruzi repl | NALP3 yeast inh
O=C(CSc1cccc2cccnc12)Nc1cccc(S(=O)(=O)N2CCOCC2)c1 | 4 | 8 | 1 | 5 | -13 | 18
COc1ccc(Cl)cc1NC(=O)CN(C)C(=O)c1cc(-c2ccncc2)nc2ccccc12 | / | 13 | -5 | / | 11 | 26
CC(C)(C)NS(=O)(=O)c1ccc(NC(=O)c2cc(-c3ccccc3)nc3ccccc23)cc1 | 11 | 4 | -4 | -4 | 59* | 20
O=C(NCc1ccc2c(c1)OCO2)c1cc(-c2ccccn2)nc2ccccc12 | -12 | -8 | -22 | 9 | 14 | 16
COC(=O)c1ccc(-c2noc(CN(Cc3ccncc3)CC3CCCO3)n2)cc1 (configuration not stated) | -8 | -18 | -7 | 71* | 57* | 16
Cc1nn(S(=O)(=O)c2ccccc2)c(C)c1S(=O)(=O)N1CCC(C)CC1 | 9 | -7 | -8 | / | -35 | 19
Fc1cccc(F)c1-n1c(CN2CCCCC2)csc1=S | 2 | 6 | 0 | 56* | -12 | 7
CCc1ccc(C(=O)NNc2ccc(F)cc2F)cc1 | / | 8 | 93* | / | 7 | 36
Cc1ccc(N(C)S(=O)(=O)c2cccc(C(=O)OCC(=O)c3c(N)n(C)c(=O)n(C)c3=O)c2)cc1 | / | / | / | / | / | 8
COc1ccc(O)c(/C=N/c2nc3ccccc3n2C)c1 | 33* | -5 | -1 | / | 2 | 22
Cc1ccc(S(=O)(=O)N2CCN(CC3CC4C=CC3C4)CC2)cc1 (configuration not stated) | 3 | -3 | -11 | / | -6 | 31
Cc1nc2ccc(S(=O)(=O)c3ccc4nc(C)[nH]c4c3)cc2[nH]1 | 19 | -17 | 5 | -10 | -8 | 14
COc1cccc(CNC(=O)CCC2CCCN(Cc3ccc4c(c3)CCO4)C2)c1 (configuration not stated) | / | 7 | -1 | / | 48 | -7
CC1(c2ccc(O)cc2)NC(=O)N(c2ccccc2)N1 (configuration not stated) | -8 | 7 | -63 | -7 | -12 | 9
Cc1cccc(C(C)(C)C)c1OCCCCN1CCCC1 | 7 | -3 | / | 100* | 39 | 14
O=C(c1ccc(Oc2ccc(C(F)(F)F)cc2[N+](=O)[O-])cc1)N1CCOCC1 | 29 | 10 | 4 | 55* | 6 | 14
CCOC(=O)c1[nH]c2ccc(F)cc2c1NC(=O)CN1CCN(C/C=C/c2ccccc2)CC1 | 14 | -5 | -2 | 99* | 51 | 30
Cc1cc(C)n(-c2nc(SCCN(C)C)c3c4c(sc3n2)COC(C)(C)C4)n1 | 18 | 10 | 6 | 101* | 65* | 13
Cc1c(C(c2cccc(Br)c2)c2c(C)n(C)n(-c3ccccc3)c2=O)c(=O)n(-c2ccccc2)n1C | 8 | -6 | ? | / | -3 | 12
CNC(=O)CSc1nnc(-c2cnccn2)n1C | 26* | 11 | -2 | -6 | -9 | 9
CC(C)Oc1cccc(C(=O)NC(=S)Nc2ccccc2)c1 | 27 | -21 | -15 | 86* | -13 | 4
